The source made the active and inactive calls. No cut-off for these calls is given here.
How the values were obtained:
Liver = assay: Intrinsic clearance in human liver S9 fractions at 1 uM after 60 mins by LC-MS/MS analysis; type: ADME, subcellular, S9 fraction; settings: s9, 1 h
Outline: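 1 µM in <0.25% DMSO, 37 °C, pooled rat or human S9 at 1 mg/mL, with 1 mM each of NADPH, UDPGA, PAPS and GSH. Sampled at 0, 10, 20, 30 and 60 min; peak-area ratio to internal standard by LC-MS/MS without a standard curve. CLint = k/P.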

Liver microsomes = assay: Intrinsic clearance in human liver microsomes at 1 uM after 60 mins by LC-MS/MS analysis; type: ADME, Microsome; settings: 1 h
Outline: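 1 µM in <0.25% DMSO, 37 °C, human liver microsomes 0.5 mg/mL protein, started with cofactors. Time points 0, 10, 20, 30 and 60 min; NADPH addition confirmed by fluorimetry. LC-MS/MS peak-area ratio to internal standard; CLint = k/P.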

[1] = target: Mitogen-activated protein kinase 1 (Homo sapiens) (UniProt P28482); assay: Inhibition of MAPK1 at 28 uM by luciferase fragment complementation assay
Toll-like receptor 4 [2] = target: T1, Toll-like receptor 4 (Homo sapiens, UniProt O00206); assay: Inhibition of LPS-induced TLR4 activation in human whole blood assessed as inhibition of IL-8 release preincubated for 5 to 10 mins
Outline: (§1)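 Fresh human blood anticoagulated with lepirudin, preincubated with compound 5–10 min at 37 °C, then stimulated with 100 ng/mL ultrapure E. coli 0111:B4 LPS, rotating 2 h at 37 °C. Stopped with EDTA 10 mM final; plasma TNF-α, IL-8 and IL-6 measured by singleplex Bio-plex, expressed as % of LPS without inhibitor. n = 3 or 9, paired two-sided t-test.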

[3] = Octanol/water distribution coefficient, log D of the compound at pH 7.4; type: physicochemical
Outline: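 Octanol/water distribution measured at pH 7.4.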

Toll-like receptor 4 [4] = target: T1, Toll-like receptor 4; assay: Inhibition of LPS-induced TLR4 activation in human whole blood assessed as inhibition of IL-6 release at 500 uM preincubated for 5 to 10 mins; outline: as §1
Blood = assay: Cytotoxicity against human whole blood assessed as hemolysis at 1 mM; type: tissue-based; settings: 1000 µM
Outline: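 Human whole blood anticoagulated with lepirudin, exposed to compound at up to 1 mM; hemolysis checked.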

Toll-like receptor 4 [5] = target: T1, Toll-like receptor 4; assay: Inhibition of LPS-induced TLR4 activation in human whole blood assessed as reduction in plasma IL-8 level at 250 uM preincubated for 5 to 10 mins; outline: as §1
Toll-like receptor 4 [6] = target: T1, Toll-like receptor 4; assay: Inhibition of LPS-induced TLR4 activation in human whole blood assessed as reduction in plasma TNFalpha level at 250 uM preincubated for 5 to 10 mins; outline: as §1
[7] = target: Glycogen synthase kinase-3 alpha (Homo sapiens) (UniProt P49840); assay: Inhibition of GSK3alpha at 28 uM by luciferase fragment complementation assay
Sequence of Glycogen synthase kinase-3 alpha (Homo sapiens) (P49840 2-483 limits assumed): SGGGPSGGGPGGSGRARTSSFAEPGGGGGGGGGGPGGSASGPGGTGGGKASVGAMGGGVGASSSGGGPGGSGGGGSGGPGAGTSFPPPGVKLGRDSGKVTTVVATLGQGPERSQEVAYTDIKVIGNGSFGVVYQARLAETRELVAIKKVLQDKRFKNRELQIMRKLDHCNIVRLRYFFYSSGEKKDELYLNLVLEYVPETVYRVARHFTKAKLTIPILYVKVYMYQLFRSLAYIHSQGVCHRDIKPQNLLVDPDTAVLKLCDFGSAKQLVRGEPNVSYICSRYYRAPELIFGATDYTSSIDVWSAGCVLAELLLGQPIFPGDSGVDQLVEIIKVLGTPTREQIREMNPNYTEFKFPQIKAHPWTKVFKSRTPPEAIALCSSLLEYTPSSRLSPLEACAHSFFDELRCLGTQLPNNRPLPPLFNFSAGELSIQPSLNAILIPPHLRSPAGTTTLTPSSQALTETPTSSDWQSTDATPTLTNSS

T1 sequence (O00206 whole entry): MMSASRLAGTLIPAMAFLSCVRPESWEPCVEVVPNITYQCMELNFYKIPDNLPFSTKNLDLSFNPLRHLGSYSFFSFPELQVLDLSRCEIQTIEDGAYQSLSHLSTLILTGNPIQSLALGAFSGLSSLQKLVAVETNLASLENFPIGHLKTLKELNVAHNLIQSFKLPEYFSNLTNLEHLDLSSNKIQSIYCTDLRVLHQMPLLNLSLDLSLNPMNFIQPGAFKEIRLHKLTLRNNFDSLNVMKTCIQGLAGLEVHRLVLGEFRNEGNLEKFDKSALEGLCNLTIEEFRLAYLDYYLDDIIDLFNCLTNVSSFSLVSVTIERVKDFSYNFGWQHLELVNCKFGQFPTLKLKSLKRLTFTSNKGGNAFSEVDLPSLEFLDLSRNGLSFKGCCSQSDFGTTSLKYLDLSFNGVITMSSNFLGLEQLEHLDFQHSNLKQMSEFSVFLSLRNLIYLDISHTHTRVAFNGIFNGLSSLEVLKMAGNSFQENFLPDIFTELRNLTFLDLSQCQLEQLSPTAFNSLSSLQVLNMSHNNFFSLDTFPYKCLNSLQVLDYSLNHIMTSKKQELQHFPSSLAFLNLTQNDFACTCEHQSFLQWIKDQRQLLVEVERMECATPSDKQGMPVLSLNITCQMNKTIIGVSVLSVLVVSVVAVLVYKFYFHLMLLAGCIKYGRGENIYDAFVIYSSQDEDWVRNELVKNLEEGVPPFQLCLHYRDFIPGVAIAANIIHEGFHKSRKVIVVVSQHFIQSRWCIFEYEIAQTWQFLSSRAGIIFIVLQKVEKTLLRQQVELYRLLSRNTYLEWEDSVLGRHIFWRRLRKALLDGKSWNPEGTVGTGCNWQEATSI
Sequence of Mitogen-activated protein kinase 1 (Homo sapiens) (P28482 whole entry, the tested form may be a part): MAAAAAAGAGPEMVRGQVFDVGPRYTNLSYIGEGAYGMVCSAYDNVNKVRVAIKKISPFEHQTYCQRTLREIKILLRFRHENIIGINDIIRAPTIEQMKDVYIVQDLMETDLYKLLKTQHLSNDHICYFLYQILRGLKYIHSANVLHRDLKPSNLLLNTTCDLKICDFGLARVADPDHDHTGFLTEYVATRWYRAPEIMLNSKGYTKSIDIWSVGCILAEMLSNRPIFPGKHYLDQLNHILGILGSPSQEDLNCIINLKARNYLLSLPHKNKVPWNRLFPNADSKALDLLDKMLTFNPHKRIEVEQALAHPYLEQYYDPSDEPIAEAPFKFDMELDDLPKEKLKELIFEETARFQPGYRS

CL (Liver): 300 µL/min/mg
CL (Liver microsomes): > 700 µL/min/mg
inhibition [1]: ≤ 27%
IC50 (Toll-like receptor 4 [2]): 111 µM
inhibition (Toll-like receptor 4 [2]): Dose-dependent effect
logD [3]: 3.36
inhibition (Toll-like receptor 4 [4]): Active
inhibition (Toll-like receptor 4 [5]): 65%
inhibition (Toll-like receptor 4 [6]): 43%
inhibition [7]: ≤ 27%
SMILES: CCOc1ccc(OCC(O)CN(C)Cc2c(C)nn(Cc3ccccc3Cl)c2C)cc1 (racemic)
Activity (Blood): Non-toxic

Reference: ChEMBL document CHEMBL1821673, “Development of β-amino alcohol derivatives that inhibit Toll-like receptor 4 mediated inflammatory response as potential antiseptics” (J Med Chem, 2011)
